Reference: publication PMC4944921 (Drug Design, Development and Therapy, 2016)
Blank lines part the entries; values can stand above or below the molecule they belong to.

Assays:
[1] = test system: abdominal skin of Rana catesbeiana; conditions: menthol 5 mg/mL with puerarin, compared with puerarin alone group; cited from earlier work
[2] = test system: TJ proteins (occludin, claudin-1, F-actin) in Calu-3 cells; assay: Immunofluorescence microscopy of tight junction proteins in Calu-3 cells; type: cell-based, human; conditions: 3 hours treatment, vs control group
Outline: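 Calu-3 monolayers on collagen-coated 0.4 μm PET Transwell membranes were exposed to test compounds in medium for 3 h. Cells were fixed in cold 4% paraformaldehyde for 30 min and blocked with goat serum for 1 h. Anti-occludin or anti-claudin-1 (1:100, 4°C overnight) was detected with TRITC anti-rabbit or FITC anti-mouse IgG. F-actin was stained with phalloidin (1:150, RT, 30 min) and nuclei with DAPI. Relative AOD = (IntDen/Area) as % of control; three experiments; Dunnett test.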

[3] = test system: Calu-3 cells; assay: MTT cytotoxicity assay in Calu-3 cells; type: cell-based, human; conditions: comparison of the three compounds
Outline: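 Calu-3 cells were seeded at 1×10^5 cells/mL in 96-well plates and grown for 48 h at 37°C in 5% CO2. They were then exposed to test compounds at various concentrations for 48 h. MTT (5 mg/mL stock in PBS) was added for 4 h at 37°C, formazan was dissolved in DMSO, and A490 was read. Viability (%) = (Asample−Ablank)/(Acontrol−Ablank)×100, from the mean of five measurements.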

[4] = Puerarin bidirectional transport across Calu-3 cell monolayers; type: in vitro ADME, human; conditions: human
Outline: (§1)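 Calu-3 cells (passages 5–10) were grown on collagen-coated PET Transwells, switched to air-interface culture from day 5 and used once TEER exceeded 500 Ω cm2. Monolayers were HBSS-washed and equilibrated for 30 min at 37°C. Drug was placed apically (A→B) or basolaterally (B→A), with shaking at 37°C. Receiver samples were taken at 30–180 min for HPLC-UV at 250 nm (C18; methanol:1% acetate 37:63). Papp was normalised to donor concentration and membrane area; ER = Papp(B→A)/Papp(A→B); n=3.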

[5] = test system: Calu-3 cell monolayer; assay: as above; type: in vitro ADME, human
Outline: as §1

[6] = test system: Calu-3 cells; assay: TEER change of Calu-3 monolayers after exposure to compounds; type: cell-based, human; conditions: A→B and B→A, 30-180 minutes, vs control group
Outline: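 Monolayers with TEER above 500 Ω cm2 received drug solution on the apical side (HBSS basolateral) or on the basolateral side (HBSS apical). Untreated monolayers served as control. TEER was read with chopstick electrodes and an epithelial volt–ohm meter at 30, 60, 90, 120, 150 and 180 min. Values are expressed relative to pre-experiment TEER (100%) and compared with control by one-way ANOVA and Dunnett test (P<0.05); three experiments, mean ± SD.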

[7] = cited from earlier work

Structure (SMILES): CC1CCC(C(C)C)C(O)C1 (centres unmarked) [menthol]
Papp value of puerarin [1]: significantly higher | relative AOD of occludin, claudin-1, and F-actin [2]: decreased significantly | relative toxicity to Calu-3 cells [3]: most toxic

Papp at 180 min [4]: < 1.5 ×10⁻⁶ cm/s | efflux ratio at 180 min, 30 μg/mL ([4]; ER (B→A/A→B), puerarin 30 μg/mL alone): 0.963 ± 0.065 | efflux ratio at 180 min, 60 μg/mL ([4]; ER (B→A/A→B), puerarin 60 μg/mL alone): 1.01 ± 0.032 | Papp A→B at 180 min, 30 μg/mL ([4]; Papp (A→B), puerarin 30 μg/mL alone): 1.22 ± 0.027 ×10⁻⁶ cm/s | Papp A→B at 180 min, 60 μg/mL ([4]; Papp (A→B), puerarin 60 μg/mL + menthol 15 μg/mL): 1.28 ± 0.084 ×10⁻⁶ cm/s | Papp A→B at 180 min, 60 μg/mL ([4]; Papp (A→B), puerarin 60 μg/mL + menthol 30 μg/mL): 1.64 ± 0.058 ×10⁻⁶ cm/s | Papp A→B at 180 min, 60 μg/mL ([4]; Papp (A→B), puerarin 60 μg/mL + menthol 60 μg/mL): 1.79 ± 0.087 ×10⁻⁶ cm/s | Papp A→B at 180 min, 60 μg/mL ([4]; Papp (A→B), puerarin 60 μg/mL + paeoniflorin 12 μg/mL): 1.24 ± 0.027 ×10⁻⁶ cm/s | Papp A→B at 180 min, 60 μg/mL ([4]; Papp (A→B), puerarin 60 μg/mL + paeoniflorin 12 μg/mL + menthol 15 μg/mL): 1.3 ± 0.15 ×10⁻⁶ cm/s | Papp A→B at 180 min, 60 μg/mL ([4]; Papp (A→B), puerarin 60 μg/mL + paeoniflorin 24 μg/mL): 1.23 ± 0.054 ×10⁻⁶ cm/s | Papp A→B at 180 min, 60 μg/mL ([4]; Papp (A→B), puerarin 60 μg/mL + paeoniflorin 24 μg/mL + menthol 30 μg/mL): 1.56 ± 0.143 ×10⁻⁶ cm/s | Papp A→B at 180 min, 60 μg/mL ([4]; Papp (A→B), puerarin 60 μg/mL + paeoniflorin 48 μg/mL): 1.23 ± 0.025 ×10⁻⁶ cm/s | Papp A→B at 180 min, 60 μg/mL ([4]; Papp (A→B), puerarin 60 μg/mL + paeoniflorin 48 μg/mL + menthol 60 μg/mL): 1.96 ± 0.067 ×10⁻⁶ cm/s | Papp A→B at 180 min, 60 μg/mL ([4]; Papp (A→B), puerarin 60 μg/mL alone): 1.23 ± 0.039 ×10⁻⁶ cm/s | Papp A→B at 180 min, 120 μg/mL ([4]; Papp (A→B), puerarin 120 μg/mL alone): 1.24 ± 0.053 ×10⁻⁶ cm/s | Papp A→B at 180 min ([4]; Papp (A→B), puerarin alone, span over 30, 60 and 120 μg/mL): 1.22 to 1.24 ×10⁻⁶ cm/s | Papp B→A at 180 min, 30 μg/mL ([4]; Papp (B→A), puerarin 30 μg/mL alone): 1.17 ± 0.053 ×10⁻⁶ cm/s | Papp B→A at 180 min, 60 μg/mL ([4]; Papp (B→A), puerarin 60 μg/mL + menthol 15 μg/mL): 1.36 ± 0.083 ×10⁻⁶ cm/s | Papp B→A at 180 min, 60 μg/mL ([4]; Papp (B→A), puerarin 60 μg/mL + menthol 30 μg/mL): 1.8 ± 0.111 ×10⁻⁶ cm/s | Papp B→A at 180 min, 60 μg/mL ([4]; Papp (B→A), puerarin 60 μg/mL + menthol 60 μg/mL): 2.07 ± 0.151 ×10⁻⁶ cm/s | Papp B→A at 180 min, 60 μg/mL ([4]; Papp (B→A), puerarin 60 μg/mL + paeoniflorin 12 μg/mL): 1.24 ± 0.037 ×10⁻⁶ cm/s | Papp B→A at 180 min, 60 μg/mL ([4]; Papp (B→A), puerarin 60 μg/mL + paeoniflorin 12 μg/mL + menthol 15 μg/mL): 1.29 ± 0.067 ×10⁻⁶ cm/s | Papp B→A at 180 min, 60 μg/mL ([4]; Papp (B→A), puerarin 60 μg/mL + paeoniflorin 24 μg/mL): 1.25 ± 0.032 ×10⁻⁶ cm/s | Papp B→A at 180 min, 60 μg/mL ([4]; Papp (B→A), puerarin 60 μg/mL + paeoniflorin 24 μg/mL + menthol 30 μg/mL): 1.91 ± 0.254 ×10⁻⁶ cm/s | Papp B→A at 180 min, 60 μg/mL ([4]; Papp (B→A), puerarin 60 μg/mL + paeoniflorin 48 μg/mL): 1.29 ± 0.035 ×10⁻⁶ cm/s | Papp B→A at 180 min, 60 μg/mL ([4]; Papp (B→A), puerarin 60 μg/mL + paeoniflorin 48 μg/mL + menthol 60 μg/mL): 2.14 ± 0.13 ×10⁻⁶ cm/s | Papp B→A at 180 min, 60 μg/mL ([4]; Papp (B→A), puerarin 60 μg/mL alone): 1.24 ± 0.055 ×10⁻⁶ cm/s | Papp B→A at 180 min, 120 μg/mL ([4]; Papp (B→A), puerarin 120 μg/mL alone): 1.27 ± 0.104 ×10⁻⁶ cm/s | Papp B→A at 180 min ([4]; Papp (B→A), puerarin alone, span over 30, 60 and 120 μg/mL): 1.17 to 1.27 ×10⁻⁶ cm/s | efflux ratio at 180 min ([4]; efflux ratio (ER), puerarin alone, each concentration 30, 60, 120 μg/mL): < 1.5 | ER (B→A/A→B) ([5]; puerarin 60 μg/mL + menthol 15 μg/mL): 1.065±0.116 | ER (B→A/A→B) ([5]; puerarin 60 μg/mL + menthol 30 μg/mL): 1.100±0.060 | ER (B→A/A→B) ([5]; puerarin 60 μg/mL + menthol 60 μg/mL): 1.157±0.088 | ER (B→A/A→B) ([5]; puerarin 60 μg/mL + paeoniflorin 12 μg/mL): 1.002±0.039 | ER (B→A/A→B) ([5]; puerarin 60 μg/mL + paeoniflorin 12 μg/mL + menthol 15 μg/mL): 0.999±0.150 | ER (B→A/A→B) ([5]; puerarin 60 μg/mL + paeoniflorin 24 μg/mL): 1.018±0.065 | ER (B→A/A→B) ([5]; puerarin 60 μg/mL + paeoniflorin 24 μg/mL + menthol 30 μg/mL): 1.228±0.157 | ER (B→A/A→B) ([5]; puerarin 60 μg/mL + paeoniflorin 48 μg/mL): 1.049±0.027 | ER (B→A/A→B) ([5]; puerarin 60 μg/mL + paeoniflorin 48 μg/mL + menthol 60 μg/mL): 1.091±0.048 | ER (B→A/A→B) ([5]; puerarin 120 μg/mL alone): 1.023±0.070 | efflux ratio (ER) ([5]; puerarin alone, each concentration 30, 60, 120 μg/mL): ~ 1
Structure (SMILES): O=c1c(-c2ccc(O)cc2)coc2c([C@@H]3O[C@H](CO)[C@@H](O)[C@H](O)[C@H]3O)c(O)ccc12 [puerarin]
trend of TEER change [6]: no difference from the control group | relative AOD of occludin, claudin-1, and F-actin [2]: did not significantly differ | relative toxicity to Calu-3 cells [3]: safer and less irritating than paeoniflorin | AUC0−∞ (plasma) ([7]; Tongqiaosanyu, caudal vein injection, rats): 787.99±70.44 mg⋅min⋅L^−1 | AUC0–∞ (plasma) ([7]; Tongqiaosanyu, nasal administration, rats): 376.56±93.93 mg⋅min⋅L^−1 | brain drug targeting index ([7]; intranasal administration): 2.70 | brain targeting coefficient (Re) ([7]; intranasal administration): 132.25% | absolute bioavailability ([7]; nasal administration): 47.78%

Structure (SMILES): C[C@@]12C[C@@]3(O)O[C@@H](O1)[C@]1(COC(=O)c4ccccc4)[C@H]3C[C@@]12O[C@@H]1O[C@H](CO)[C@@H](O)[C@H](O)[C@H]1O [paeoniflorin]
relative AOD of occludin, claudin-1, and F-actin [2]: did not significantly differ
